Measured values taken from ChEMBL document CHEMBL1145959, “Design and synthesis of 8-hydroxy-[1,6]naphthyridines as novel inhibitors of HIV-1 integrase in vitro and in infected cells” (J Med Chem, 2003).

Tests used:
[1] = molecular target: Human immunodeficiency virus type 1 integrase (Human immunodeficiency virus 1, UniProt Q7ZJM1); assay: Compound was tested for its ability to inhibit the strand transfer of the integration process catalyzed by HIV integrase
MT4 [2] = assay: Cell culture inhibitory concentration which inhibits 95% spread of HIV infection in cell culture, using HIV-1 IIIB variant and MT-4 T-lymphoid cells; assay type: functional; conditions: Homo sapiens, read-out: CIC95
MT4 [3] = assay: Cytotoxicity of compound was determined on MT-4 cells; assay type: functional, Homo sapiens
Procedure, shortened: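 MT-4 cultures incubated 4 days with inhibitor. Toxicity scored by visual inspection for cytopathic effects: gross morphological changes, altered growth pattern, and metabolic change seen as lack of change in the medium pH indicator. Cell numbers also checked; cells typically double at least 4 times over the 4 days.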

[4] = Peak plasma level of compound (10 mg/kg) administered orally to rats after 60 min was determined; assay type: ADME, organism-based; set-up: dose 10 mg/kg, route oral; conditions: rat, po
Procedure, shortened: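 Rats dosed orally at 10 mg/kg as a 3.0 mg/mL aqueous solution with 1% methylcellulose and 1% DMSO. Plasma concentration followed over time, with Cmax taken as the peak plasma level.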

Sequence of Human immunodeficiency virus type 1 integrase (Q7ZJM1 whole entry): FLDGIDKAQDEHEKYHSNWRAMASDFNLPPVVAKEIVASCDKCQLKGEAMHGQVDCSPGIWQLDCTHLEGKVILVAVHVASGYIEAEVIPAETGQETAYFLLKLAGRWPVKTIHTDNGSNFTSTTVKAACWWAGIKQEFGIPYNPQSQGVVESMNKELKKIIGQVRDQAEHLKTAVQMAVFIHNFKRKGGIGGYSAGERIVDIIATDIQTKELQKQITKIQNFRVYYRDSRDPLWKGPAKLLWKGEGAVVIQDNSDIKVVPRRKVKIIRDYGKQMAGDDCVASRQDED

| Compound | IC50 [1] [nM] | IC95 (MT4 [2]) [nM] | Cytotoxicity (MT4 [3]) [µM] | Cmax [4] [nM] |
| --- | --- | --- | --- | --- |
| O=C(c1cc(Cc2ccccc2)ccn1)c1ccc2cccnc2c1O | 50 | 2500 | 2.5 | – |
| O=C(c1cc(Cc2ccccc2)cc(CN2CCCS2(=O)=O)c1)c1ncc2cccnc2c1O | 10 | 390 | >12.5 | 1170 |
| O=c1c2cc(Cc3ccccc3)ccc2oc2ccc(O)c(O)c12 | 600 | 6000 | 3 | – |
| O=C(c1cccc(Cc2ccccc2)c1)c1oc2cccnc2c1O | 1000 | > 50000 | 12.5 | – |
| O=C(O)C(=O)CC(=O)c1cccc(Cc2ccccc2)c1 | 10 | 1110 | >50 | – |
| O=C(c1cccc(Cc2ccccc2)c1)c1ncc2cccnc2c1O | 40 | 6200 | 12.5 | – |
| O=C(c1cccc(Cc2ccccc2)c1)c1ccc2cccnc2c1O | – | 5000 | 1.25 | – |
